Calls of active or inactive are those of the source. The rule behind the calls is not given here.
Experiments:
[1] = system: Saccharomyces cerevisiae; test: Antifungal activity against Saccharomyces cerevisiae DSM 1333 after 36 hrs by disc diffusion method; type: organism-based; details: in vivo
[2] = molecular target: T1, 7-dehydrocholesterol reductase (Homo sapiens) (UniProt Q9UBM7); test: Inhibition of 7-dehydrocholesterol reductase in human HL60 cells assessed as accumulation of 7-dehydrocholesterol at 1 uM after 24 hrs by GC/MS analysis; type: cell-based; details: HL-60
T1 sequence (whole entry): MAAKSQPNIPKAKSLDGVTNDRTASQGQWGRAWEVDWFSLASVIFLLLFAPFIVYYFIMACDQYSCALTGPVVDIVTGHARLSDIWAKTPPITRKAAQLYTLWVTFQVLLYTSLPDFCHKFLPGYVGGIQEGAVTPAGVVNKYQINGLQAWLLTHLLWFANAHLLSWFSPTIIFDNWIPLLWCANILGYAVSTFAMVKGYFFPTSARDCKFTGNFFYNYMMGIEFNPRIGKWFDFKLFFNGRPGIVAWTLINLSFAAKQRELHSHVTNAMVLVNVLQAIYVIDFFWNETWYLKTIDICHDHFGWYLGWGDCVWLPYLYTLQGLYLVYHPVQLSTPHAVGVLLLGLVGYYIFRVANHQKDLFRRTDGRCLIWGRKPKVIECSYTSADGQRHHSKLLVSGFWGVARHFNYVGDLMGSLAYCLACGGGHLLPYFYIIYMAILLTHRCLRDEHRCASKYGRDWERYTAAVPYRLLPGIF
Summary of the method: (§1)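 HL-60 cells (1 × 10⁶) in lipid-free HL-60 medium given inhibitor at 50 μM or 1 μM (ethanol blank) for 24 h at 37 °C, 5% CO2. Pellet saponified in 1 M NaOH, 1 h at 70 °C, then TBME microextraction with cholestane internal standard. GC-MS sterol pattern compared with blanks and with AY 9944 and BM 15.766 references.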

[3] = Antifungal activity against Hyphopichia burtonii DSM 70663 after 36 hrs by disc diffusion method
[4] = system: Saccharomyces cerevisiae; test: Antimicrobial activity against Saccharomyces cerevisiae DSM 1333 after 48 hrs; type: organism-based; details: in vivo
Summary of the method: (§2)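 MIC against the yeast strains determined according to DIN 58940-84; clotrimazole as positive control.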

[5] = system: Yarrowia lipolytica; test: Antifungal activity against Yarrowia lipolytica DSM 1345 after 36 hrs by disc diffusion method; type: organism-based; details: in vivo
[6] = molecular target: T1, 7-dehydrocholesterol reductase (Homo sapiens); test: Inhibition of 7-dehydrocholesterol reductase in human HL60 cells assessed as accumulation of 7-dehydrocholesterol at 50 uM after 24 hrs by GC/MS analysis; type: cell-based; details: HL-60; summary of the method: as §1
[7] = system: Nakaseomyces glabratus; test: Antifungal activity against Candida glabrata DSM 11226 after 48 hrs; type: organism-based; details: in vivo; summary of the method: as §2
[8] = system: Nakaseomyces glabratus; test: Antifungal activity against Candida glabrata DSM 11226 after 36 hrs by disc diffusion method; type: organism-based; details: in vivo
[9] = Antibacterial activity against Staphylococcus equorum DSM 20675 after 36 hrs by disc diffusion method
[10] = system: HL-60; test: Cytotoxicity against human HL60 cells after 24 hrs by MTT assay; type: cell-based; details: HL-60, 24 h
Summary of the method: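 MTT colorimetric assay on HL-60 promyelocytic leukemia cells (RPMI 1640, 10% FBS, no antibiotics, 37 °C, 5% CO2) as a preliminary screen for unspecific cytotoxicity; cisplatin as reference.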

[11] = system: Escherichia coli; test: Antibacterial activity against Escherichia coli DSM 426 after 36 hrs by disc diffusion method; type: organism-based; details: in vivo
[12] = Antibacterial activity against Pseudomonas antimicrobica DSM 8361 after 36 hrs by disc diffusion method; details: burkholderia gladioli
[13] = Antibacterial activity against Streptococcus entericus DSM 14446 after 36 hrs by disc diffusion method
[14] = system: Yarrowia lipolytica; test: Antifungal activity against Yarrowia lipolytica DSM 1345 after 48 hrs; type: organism-based; details: in vivo; summary of the method: as §2
[15] = Antifungal activity against Aspergillus brasiliensis DSM 1988 after 36 hrs by disc diffusion method
[16] = molecular target: T2, 7-dehydrocholesterol reductase (Homo sapiens, UniProt Q9UBM7); test: Inhibition of […]-mediated cholesterol biosynthesis in human HL60 cells assessed as inhibition of 2-[13C]acetate after 24 hrs GC/MS analysis; type: cell-based, HL-60
T2 sequence (Q9UBM7 whole entry): T1 sequence (whole entry)
Summary of the method: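 Whole-cell cholesterol synthesis in HL-60 cells, 24 h with inhibitor and sodium 2-¹³C-acetate; six concentrations plus blank, in triplicate. Newly made labeled cholesterol (m/z 372–379, 462–469) measured by GC-MS against cholestane and normalized to Bradford protein. % inhibition against untreated control fitted to a variable-slope sigmoid, bottom fixed at 0, giving IC50; BM 15.766 as reference.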

[17] = molecular target: 3-beta-hydroxysteroid-Delta(8),Delta(7)-isomerase (Homo sapiens) (UniProt Q15125); test: Inhibition of delta8,7-isomerase in human HL60 cells assessed as accumulation of zymostenol at 50 uM after 24 hrs by GC/MS analysis; type: cell-based; details: HL-60; summary of the method: as §1
Chain of 3-beta-hydroxysteroid-Delta(8),Delta(7)-isomerase (Homo sapiens) (Q15125 whole entry): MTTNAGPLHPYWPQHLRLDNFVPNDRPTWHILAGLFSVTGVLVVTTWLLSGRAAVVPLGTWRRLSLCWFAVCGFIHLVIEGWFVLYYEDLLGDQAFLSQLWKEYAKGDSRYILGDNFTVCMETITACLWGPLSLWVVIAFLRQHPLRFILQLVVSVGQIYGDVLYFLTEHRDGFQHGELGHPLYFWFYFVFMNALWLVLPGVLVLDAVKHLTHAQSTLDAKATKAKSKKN

[18] = molecular target: 3-beta-hydroxysteroid-Delta(8),Delta(7)-isomerase (Homo sapiens) (UniProt Q15125); test: Inhibition of delta8,7-isomerase in human HL60 cells assessed as accumulation of zymostenol at 1 uM after 24 hrs by GC/MS analysis; type: cell-based; details: HL-60; summary of the method: as §1

SMILES | 7-DHCR inhibition (active/not active) [2] | MIC [4] [µg/mL] | 7-dehydrocholesterol accumulation (active/not active) [6] | MIC [7] [µg/mL] | MIC [14] [µg/mL] | IC50 [16] [µM] | isomerase inhibition (active/not active) [17] | inhibition (active/not active) [18] | Activity [1] | Activity [3] | Activity [5] | Activity [8] | Activity [9] | IC50 [10] [µM] | Activity [11] | Activity [12] | Activity [13] | Activity [15]
COc1cc2c(cc1O)CCN(CCc1ccccc1OC)C2 | inactive | > 20 | Active | > 20 | > 20 |  |  |  | Non-toxic | Non-toxic | Non-toxic | Non-toxic | Non-toxic | > 50 | Non-toxic | Non-toxic | Non-toxic | Non-toxic
COc1ccc(CCN2CCc3cc(O)c(OC)cc3C2)cc1 | Active | > 20 | Active | > 20 | > 20 |  | Active |  | Non-toxic | Toxic | Non-toxic | Non-toxic | Non-toxic | > 50 | Non-toxic | Non-toxic | Non-toxic | Non-toxic
COc1ccc2c(c1)CCN(CCc1ccccc1)C2 | inactive | > 20 | inactive | > 20 | > 20 |  | Active | Active | Non-toxic | Non-toxic | Non-toxic | Non-toxic | Non-toxic | > 50 | Non-toxic | Non-toxic | Non-toxic | Non-toxic
COc1cc2c(cc1O)CCN(CCc1ccc(OC)c(OC)c1)C2 | Active | > 20 |  | > 20 | > 20 | 7.3 |  |  | Non-toxic | Toxic | Non-toxic | Non-toxic | Non-toxic | > 50 | Non-toxic | Non-toxic | Non-toxic | Non-toxic
COc1cc2c(cc1O)CCN(CCc1ccc(F)cc1)C2 | Active | > 20 | Active | > 20 | > 20 |  | Active |  | Non-toxic | Toxic | Non-toxic | Non-toxic | Non-toxic | > 50 | Non-toxic | Non-toxic | Non-toxic | Non-toxic
O=C(O)c1ccc(CCN2CCN(C/C=C/c3ccc(Cl)cc3)CC2)cc1 |  |  |  |  |  | 0.5 |  |  |  |  |  |  |  |  |  |  |  | 
COc1ccc(CCN2CCc3cc(OC)ccc3C2)cc1 | inactive | > 20 | inactive | > 20 | > 20 |  | Active | Active | Non-toxic | Non-toxic | Non-toxic | Non-toxic | Non-toxic | > 50 | Non-toxic | Non-toxic | Non-toxic | Non-toxic

Further lines, with some results ahead:

7-DHCR inhibition (active/not active) [2] | MIC [4] [µg/mL] | 7-dehydrocholesterol accumulation (active/not active) [6] | MIC [7] [µg/mL] | MIC [14] [µg/mL] | IC50 [16] [µM] | isomerase inhibition (active/not active) [17] | inhibition (active/not active) [18] | SMILES | Activity [1] | Activity [3] | Activity [5] | Activity [8] | Activity [9] | IC50 [10] [µM] | Activity [11] | Activity [12] | Activity [13] | Activity [15]
Active | > 20 |  | > 20 | > 20 | 0.12 |  |  | COc1cccc(CCN2CCc3cc(O)c(OC)cc3C2)c1 | Non-toxic | Non-toxic | Non-toxic | Non-toxic | Non-toxic | > 50 | Non-toxic | Non-toxic | Non-toxic | Non-toxic
inactive | > 20 | Active | > 20 | > 20 |  |  |  | Oc1ccc(CCN2CCc3cc(O)ccc3C2)cc1 | Non-toxic | Non-toxic | Non-toxic | Non-toxic | Non-toxic | > 50 | Non-toxic | Non-toxic | Non-toxic | Non-toxic
inactive | > 20 | inactive | > 20 | > 20 |  | Active | Active | COc1ccc(CCN2CCc3cc4c(cc3C2)OCO4)cc1 | Non-toxic | Non-toxic | Non-toxic | Non-toxic | Non-toxic | > 50 | Non-toxic | Non-toxic | Non-toxic | Non-toxic
 | < 1 |  | < 1 | < 1 |  |  |  | Clc1ccccc1C(c1ccccc1)(c1ccccc1)n1ccnc1 [CLOTRIMAZOLE] |  |  |  |  |  |  |  |  |  | 
inactive | > 20 | inactive | > 20 | > 20 |  | Active | Active | COc1ccc(CCN2CCc3cc(OC)c(OC)cc3C2)cc1 | Non-toxic | Non-toxic | Non-toxic | Non-toxic | Non-toxic | > 50 | Non-toxic | Non-toxic | Non-toxic | Non-toxic
inactive | > 20 | inactive | > 20 | > 20 |  | inactive | inactive | COc1ccc(CCN2CCc3cc(OC)c(O)cc3C2)cc1 | Non-toxic | Non-toxic | Non-toxic | Non-toxic | Non-toxic | > 50 | Non-toxic | Non-toxic | Non-toxic | Non-toxic

From ChEMBL document CHEMBL2169759, “A new class of selective and potent 7-dehydrocholesterol reductase inhibitors” (J Med Chem, 2012)
